A selection: hits, their analogues and other compounds. The true share with any hit is near 2.8%.
MDM2 E3 inh = MDM2-luciferase reporter signal enhancers, primary screen, MDM2 E3 ligase inhibitor project, cell-based, luminescence, 1536-well | cell-based MDM2 ubiquitination luciferase reporter, 2 h; 0 = plate control, 100 = twice control, blank-subtracted | signal enhancement, % at 5 µM | actives 0.11% (n = 210,000) | AID 1230, 2008;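 active means signal enhancement of 30% or more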;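 further: luminescence tracks abundance of the self-degrading MDM2-luciferase fusion protein; higher signal means inhibition of MDM2 E3 ligase activity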
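Assay system: stable mammalian line carrying autodegrading MDM2–luciferase fusion reporter; amount: 2000 cells seeded into each well; buffer or medium: DMEM; benchmarks: plate control and blank wells; signal: luciferase luminescence; timing: 2 h compound exposure at 37 °C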
Measles CPE = compounds protecting cells from measles virus cytopathic effect, primary screen, measles RdRp inhibitor project, single point, MLSMR library, absorbance; Measles virus-infected cells, CPE protection; protection (pct of control), % at 4 µM; actives 1.5% (n = 140,000); in the data active means protection mostly above about 24%, no sharp cut-off; inactive means mostly below about 26%
NPY-Y2 antag = NPY-Y2 receptor antagonists, primary screen, cell-based | Neuropeptide Y receptor type 2 (Homo sapiens), P49146 | NPY-Y2 expressing cells, antagonist mode | inhibition, % at 2.7 µM | actives 0.99% (n = 140,000) | AID 793, 2007; in the data active means inhibition above about 17%;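 further: 0% = vehicle with agonist challenge and 100% = reference antagonist with challenge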
Target sequence (P49146 whole entry, looked up): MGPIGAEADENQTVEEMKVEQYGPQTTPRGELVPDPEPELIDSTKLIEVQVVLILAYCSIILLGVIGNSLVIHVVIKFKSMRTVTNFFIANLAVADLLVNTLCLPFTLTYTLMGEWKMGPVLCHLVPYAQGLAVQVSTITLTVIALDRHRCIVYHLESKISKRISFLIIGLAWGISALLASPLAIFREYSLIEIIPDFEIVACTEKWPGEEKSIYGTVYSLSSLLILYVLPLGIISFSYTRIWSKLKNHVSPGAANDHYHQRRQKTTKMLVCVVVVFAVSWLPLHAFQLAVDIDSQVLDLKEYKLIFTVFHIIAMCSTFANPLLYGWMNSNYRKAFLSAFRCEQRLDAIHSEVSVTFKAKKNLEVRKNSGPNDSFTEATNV
NPY Y1 blocker = NPY-Y1 receptor antagonists, primary screen, cell-based | Neuropeptide Y receptor type 1 (Homo sapiens), P25929 | HEK293-CNG Y1 cells, membrane potential fluorescence; NPY at EC95, then isoproterenol | inhibition, % at 3.6 µM | actives 1% (n = 200,000);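 active means inhibition above the campaign mean inhibition of all tested compounds plus 3 SD, cut at about 20% in these data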;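 further: 0% = DMSO wells given NPY plus isoproterenol and 100% = isoproterenol alone without NPY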
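Material: HEK293 Y1/CNG channel cell line | Also added: NPY (25 nM), isoproterenol (1 µM), Ro 20-1724 (25 µM) | Compound: One concentration, 3.6 µM, in 0.4% DMSO | Schedule: 3 h dye uptake, 1 h room-temperature compound, 45 min post-isoproterenol | Signal: Membrane-potential fluorescent dye readout | Read-out: % inhibition of NPY effect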
NPY-Y2 PAM-ag = NPY-Y2 potentiators or agonists, primary screen, cell-based; AID 1359, 2008; cells expressing NPY-Y2, potentiator/agonist read-out; activation, % at 3.6 µM; actives 0.45% (n = 220,000); in the data active means activation above about 27%;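 further: cells stimulated with NPY near EC25 plus isoproterenol at EC100; 0% = vehicle plus submaximal agonist and 100% = vehicle plus saturating agonist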
NPY1 pot ag = NPY-Y1 receptor potentiators or agonists, primary screen, cell-based | Neuropeptide Y receptor type 1 (Homo sapiens), P25929 | NPY-Y1 expressing cells, potentiator/agonist activation | actives 0.37% (n = 220,000) | AID 1304, 2008 | activation, % at 3.6 µM; in the data active means activation above about 33%, passing the limit was not always enough;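 further: cells stimulated with NPY at EC10 then isoproterenol at EC100; 0% = low agonist plus stimulus and 100% = saturating agonist plus stimulus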
NPY1 antag ctr = NPY-Y1 receptor antagonists, selectivity check, counter-screen for NPY-Y2 antagonist project, cell-based; shares compounds with NPY-Y2 antag; cell-based NPY-Y1 antagonism counterscreen; inhibition, % at 3.6 µM; actives 19% (n = 710); in the data active means inhibition above about 20%;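 further: cells challenged with NPY then isoproterenol with cAMP sensed through a CNG channel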
NPY-Y2 ant conf = NPY-Y2 receptor antagonists, retest of hits, confirmation, HEK293-CNG cells, membrane potential fluorescence, triplicate | shares compounds with NPY-Y2 antag | AID 1257, 2008 | HEK293 NPY-Y2 CNG channel | actives 32% (n = 710) | inhibition, % at 2.8 µM;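 active means mean inhibition of triplicate wells above the hit cutoff set in the primary screen, cut at about 17% in these data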;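 further: 0% = DMSO with NPY challenge and 100% = BIIE0246 high control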
* marks the source's active call; other numbers are inactive results.

Results for COc1cccc2sc(N(CCCN(C)C)C(=O)c3sc4ccccc4c3Cl)nc12 ?
MDM2 E3 inh: -12; Measles CPE: 4; NPY-Y2 antag: 27*; NPY Y1 blocker: 8; NPY-Y2 PAM-ag: -30; NPY1 pot ag: -30; NPY1 antag ctr: 15; NPY-Y2 ant conf: 14

What do the screens show for `CCS(=O)(=O)N1Cc2ccccc2CC1C(=O)Nc1nnc(SCc2ccc(F)cc2)s1` (stereo unspecified)?
MDM2 E3 inh: -10; Measles CPE: 3; NPY-Y2 antag: 10; NPY Y1 blocker: 9; NPY-Y2 PAM-ag: -15; NPY1 pot ag: -13

What do the screens show for `O=C(Nc1ccccn1)C(=O)N1CCCCC1`?
Measles CPE: 9; NPY-Y2 antag: 0; NPY Y1 blocker: 3; NPY-Y2 PAM-ag: -11; NPY1 pot ag: -3

Results for N/C(=N\OC(=O)COc1ccccc1Cl)c1ccc(Cl)cc1 ?
MDM2 E3 inh: -3; Measles CPE: 2; NPY-Y2 antag: 18*; NPY Y1 blocker: 8; NPY-Y2 PAM-ag: -24; NPY1 pot ag: -23; NPY1 antag ctr: 6; NPY-Y2 ant conf: 10

Results for CCCCc1nc2ccccc2c(N)c1CCC (tested in a mixture with another compound) ?
MDM2 E3 inh: -15; Measles CPE: 4; NPY-Y2 antag: 18*; NPY Y1 blocker: 15; NPY-Y2 PAM-ag: 8; NPY1 pot ag: -49; NPY1 antag ctr: 5; NPY-Y2 ant conf: 5

How did CC(C)N(C(=O)CSc1nc2ccccc2n1Cc1ccccc1F)C(C)C do in these assays?
Measles CPE: 6; NPY-Y2 antag: 17*; NPY Y1 blocker: 13; NPY-Y2 PAM-ag: 3; NPY1 pot ag: -14; NPY1 antag ctr: 14; NPY-Y2 ant conf: 6

What do the screens show for `C=C(C)CSc1nc2c(c(=O)[nH]c(=O)n2C)n1CCC(C)C`?
MDM2 E3 inh: -15; Measles CPE: 7; NPY-Y2 antag: 22*; NPY Y1 blocker: 2; NPY-Y2 PAM-ag: 11; NPY1 pot ag: -8; NPY1 antag ctr: 2; NPY-Y2 ant conf: 0

How did CCN(Cc1ccccc1)C(c1ccc(C)cc1)c1nnnn1C(C)(C)CC (stereo unspecified) do in these assays?
MDM2 E3 inh: -1; Measles CPE: 5; NPY-Y2 antag: 12; NPY Y1 blocker: 19; NPY-Y2 PAM-ag: -27; NPY1 pot ag: -28

What do the screens show for `CC(=O)Oc1ccc(N2C(=O)C3C4C=CC(CC4)C3C2=O)cc1[N+](=O)[O-]` (stereo unspecified)?
MDM2 E3 inh: -5; NPY Y1 blocker: 2; NPY-Y2 PAM-ag: -7; NPY1 pot ag: -20

What do the screens show for `N#Cc1cc2ccccc2nc1SCC(=O)Nc1ccccc1N1CCOCC1`?
MDM2 E3 inh: 18; Measles CPE: 11; NPY-Y2 antag: 17*; NPY Y1 blocker: 8; NPY-Y2 PAM-ag: -1; NPY1 pot ag: 9; NPY1 antag ctr: 0; NPY-Y2 ant conf: 4

How did CCOc1cccc(Nc2cc3n(c(=O)n2)CCc2cc(OC)c(OC)cc2-3)c1 do in these assays?
MDM2 E3 inh: 14; Measles CPE: 19; NPY-Y2 antag: 18*; NPY Y1 blocker: 14; NPY-Y2 PAM-ag: -23; NPY1 pot ag: -37; NPY1 antag ctr: 38*; NPY-Y2 ant conf: 65*

What do the screens show for `CCOC(=O)Cn1nc(-c2ccc(C)cc2)c2ccccc2c1=O`?
MDM2 E3 inh: -8; NPY Y1 blocker: 3; NPY-Y2 PAM-ag: -7; NPY1 pot ag: 5

What do the screens show for `CC(C)(C)c1ccc(CN(Cc2ccccc2)C(c2ccccn2)c2nnnn2C(C)(C)C)cc1` (stereo unspecified)?
MDM2 E3 inh: -30; Measles CPE: 13; NPY-Y2 antag: 1; NPY Y1 blocker: 0; NPY-Y2 PAM-ag: -10; NPY1 pot ag: 3

Results for CC(C)(C)NS(=O)(=O)c1cccc(S(=O)(=O)c2cccc(S(=O)(=O)NC(C)(C)C)c2)c1 ?
MDM2 E3 inh: -23; Measles CPE: 5; NPY-Y2 antag: 3; NPY Y1 blocker: 3; NPY-Y2 PAM-ag: 26; NPY1 pot ag: 21

What do the screens show for `Cc1ccc(NCc2nnc(SCC(=O)N3c4ccccc4Sc4ccccc43)o2)c(C)c1`?
MDM2 E3 inh: -7; Measles CPE: 5; NPY-Y2 antag: 5; NPY Y1 blocker: 0; NPY-Y2 PAM-ag: -5; NPY1 pot ag: -38

What do the screens show for `O=C(CC1C(=O)NCCN1Cc1c(F)cccc1Cl)NC1CCCC1` (stereo unspecified)?
MDM2 E3 inh: -6; NPY Y1 blocker: 4; NPY-Y2 PAM-ag: -16; NPY1 pot ag: -8

Results for CC(C)CC(=O)Nc1ccc(C(=O)CN2CCC(C)CC2)cc1 ?
MDM2 E3 inh: -18; NPY Y1 blocker: -4; NPY-Y2 PAM-ag: 0; NPY1 pot ag: 19

What do the screens show for `CCOC(=O)c1cc(-c2ccccc2)sc1NC(=O)CC`?
MDM2 E3 inh: -6; Measles CPE: 9; NPY-Y2 antag: 21*; NPY Y1 blocker: 1; NPY-Y2 PAM-ag: -5; NPY1 pot ag: -28; NPY1 antag ctr: 1; NPY-Y2 ant conf: 0

How did Cc1ccc(S(=O)(=O)N2CCCOC2CNC(=O)C(=O)NCc2ccncc2)cc1 (stereo unspecified) do in these assays?
MDM2 E3 inh: -23; Measles CPE: 27; NPY-Y2 antag: 1; NPY Y1 blocker: 5; NPY-Y2 PAM-ag: 8; NPY1 pot ag: -16

How did Cc1ccc(NC(=S)N(Cc2ccc(Br)cc2)Cc2ccc(C(=O)O)cc2)cc1C do in these assays?
MDM2 E3 inh: -10; NPY Y1 blocker: 2; NPY-Y2 PAM-ag: 8; NPY1 pot ag: 1

What do the screens show for `Clc1ccc(CSc2cc3c(nn2)-c2ccccc2CC3)cc1Cl`?
MDM2 E3 inh: 1; Measles CPE: 4; NPY-Y2 antag: 20*; NPY Y1 blocker: 16; NPY-Y2 PAM-ag: -24; NPY1 pot ag: -50; NPY1 antag ctr: 20; NPY-Y2 ant conf: 36*

Results for O=C(NCc1cccnc1)c1ccc(NC(=O)c2cccc([N+](=O)[O-])c2)cc1 ?
MDM2 E3 inh: -4; NPY Y1 blocker: 6; NPY-Y2 PAM-ag: -10; NPY1 pot ag: -20

What do the screens show for `CCN1/C(=C2\OC(=S)N(C)C2=O)Sc2ccccc21`?
MDM2 E3 inh: -14; Measles CPE: 17; NPY-Y2 antag: 20*; NPY Y1 blocker: -1; NPY-Y2 PAM-ag: 5; NPY1 pot ag: 11; NPY1 antag ctr: -1; NPY-Y2 ant conf: 12

Screening results from PubChem BioAssay.
